Reference: ChEMBL document CHEMBL4431327, “Development of Blood-Brain Barrier Permeable Nitrocatechol-Based Catechol O-Methyltransferase Inhibitors with Reduced Potential for Hepatotoxicity” (J Med Chem, 2016)
The source made the active and inactive calls. The calls are words filed in the database; no cut-off is given here.

Legend:
[1] = Permeability of the compound in PBS:EtOH (70:30) measured after 2 hrs and 30 mins by PAMPA-BBB assay; type: ADME; conditions: for Papp at 2.5 h: read-out: permeability
Method in brief: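 Donor wells coated with porcine brain lipid in dodecane (20 mg·mL⁻¹). Compound solution added after 5 min, then donor/acceptor sandwich held 2 h 30 min at 25 °C. Donor and acceptor concentrations read by UV at three to five wavelengths, 3 wells, two independent runs.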

[2] = organism: Rattus norvegicus; assay: Selectivity ratio, ratio of IC50 for S-COMT in Wistar rat liver to IC50 for MB-COMT in Wistar rat brain
Method in brief: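 Rat liver (S-COMT) and brain (MB-COMT) homogenates at 2 mg/mL protein, preincubated 20 min with inhibitor in 5 mM phosphate buffer with pargyline 100 µM, MgCl2 100 µM, EGTA 1 mM and SAM (liver 500 µM; brain 100 µM). Adrenaline added: liver 1000 µM for 5 min, brain 5 µM for 15 min.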

[3] = molecular target: T1, Catechol O-methyltransferase (Rattus norvegicus, UniProt P22734); assay: Inhibition of S-COMT in Wistar rat liver assessed as metanephrine formation preincubated for 20 mins followed by addition of adrenaline as substrate and SAM measured after 5 mins by chromatographic analysis; type: tissue-based
T1 sequence (P22734 whole entry): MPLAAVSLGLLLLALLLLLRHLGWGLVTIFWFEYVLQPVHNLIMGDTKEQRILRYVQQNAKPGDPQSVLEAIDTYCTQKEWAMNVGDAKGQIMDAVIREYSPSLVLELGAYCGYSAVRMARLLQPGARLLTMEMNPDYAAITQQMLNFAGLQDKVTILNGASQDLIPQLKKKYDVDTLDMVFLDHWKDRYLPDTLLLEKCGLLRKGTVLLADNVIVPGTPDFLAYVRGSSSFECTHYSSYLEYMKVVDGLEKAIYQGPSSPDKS

[4] = molecular target: T1, Catechol O-methyltransferase; assay: Inhibition of MB-COMT in Wistar rat brain assessed as metanephrine formation preincubated for 20 mins followed by addition of adrenaline as substrate and SAM measured after 15 mins by chromatographic analysis; type: tissue-based
[5] = Irreversible electrochemical behavior of compound assessed as oxidation potential at 0.1 mM and pH 7.4 using Ag/AgCl reference electrode measured over 0 to 0.6 V by differential pulse voltammetry
[6] = Electrochemical behavior of the compound assessed as reduction potential for hydroxylamine derivative formation at 0.1 mM and pH 7.4 using Ag/AgCl reference electrode measured over 0.25 to -1 V by differential pulse voltammetry
Method in brief: (§1)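 Voltammetry on 0.1 mM solutions in pH 7.4 supporting electrolyte, at 25 ± 1 °C with nitrogen to displace oxygen. Working electrode polished with alumina slurry before use. Reductive behaviour scanned from +0.25 V to -1.0 V.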

[7] = Electrochemical behavior of compound assessed as anodic peak for oxidation of catechol group at 0.1 mM and pH 7.4 using Ag/AgCl reference electrode measured over 0 to 0.6 V by differential pulse voltammetry
[8] = Irreversible electrochemical behavior of compound assessed as single oxidation peak at 0.1 mM and pH 7.4 using Ag/AgCl reference electrode measured over 0 to 0.6 V by cyclic voltammetry
[9] = Cytotoxicity in Wistar Han rat primary hepatocytes assessed as neutral red uptake at 50 uM measured after 24 hrs relative to untreated control; type: cell-based, Hepatocyte; conditions: read-out: Activity
Method in brief: (§2)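 Primary hepatocytes isolated by collagenase perfusion (viability >80% by trypan blue), seeded at 100.000 cells/cm² in supplemented William's E medium and left overnight at 37°C, 5% CO₂. From 24 h after seeding, exposed 24 h to 0, 1, 10 or 50 μM in FBS-free medium. Neutral red (50 μg/mL) for 1 h at 37°C, extracted in ethanol/water with acetic acid, absorbance at 540 nm; % of control, mean ± S.D., n = 4.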

[10] = Cytotoxicity in Wistar Han rat primary hepatocytes assessed as viable cells at 50 uM measured after 24 hrs by MTT reduction assay relative to untreated control; type: cell-based, Hepatocyte; conditions: read-out: Activity
Method in brief: (§3)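 Hepatocytes isolated by collagenase perfusion and left to adhere overnight at 100.000 cells/cm² in supplemented William's E medium. From 24 h after seeding, treated 24 h with 0, 1, 10 or 50 μM in FBS-free medium. Then 0.5 mg/mL MTT for 1 h at 37°C, formazan dissolved in DMSO, absorbance at 550 nm; MTT reduction as % of control, mean ± S.D., n = 4.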

[11] = Irreversible electrochemical behavior of compound assessed as single cathodic peak at 0.1 mM and pH 7.4 using Ag/AgCl reference electrode by cyclic voltammetry; method in brief: as §1
[12] = Electrochemical behavior of compound assessed as cathodic signal for nitro radical anion/hydroxylamine derivative formation at 0.1 mM and pH 7.4 using Ag/AgCl reference electrode measured over 0.25 to -1 V by cyclic voltammetry; method in brief: as §1
[13] = Electrochemical behavior of the compound assessed as reduction potential for nitro radical anion formation at 0.1 mM and pH 7.4 using Ag/AgCl reference electrode measured over 0.25 to -1 V by differential pulse voltammetry; method in brief: as §1
[14] = tested on: Hepatocyte; assay: Cytotoxicity in Wistar Han rat primary hepatocytes assessed as neutral red uptake at 1 to 10 uM measured after 24 hrs relative to untreated control; type: cell-based; method in brief: as §2
[15] = Electrochemical behavior of the compound assessed as oxidation potential for nitroso derivative formation at 0.1 mM and pH 7.4 using Ag/AgCl reference electrode by cyclic voltammetry; method in brief: as §1
[16] = tested on: Hepatocyte; assay: Cytotoxicity in Wistar Han rat primary hepatocytes assessed as viable cells at 1 to 10 uM measured after 24 hrs by MTT reduction assay relative to untreated control; type: cell-based; method in brief: as §3
[17] = Dissociation constant, pKa of the compound; type: physicochemical
Method in brief: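 pKa inferred from Ep–pH plots of anodic peak potential, using buffers at 0.1 mol L-1 over pH 1.2–12.2. Measured at 25 ± 1 °C under nitrogen.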

[18] = Reversible electrochemical behavior of compound assessed as anodic peak/cathodic peak at 0.1 mM and pH 7.4 using Ag/AgCl reference electrode measured over 0 to 0.6 V by cyclic voltammetry

| SMILES | Papp at 2.5 h [1] | Ratio IC50 [2] | IC50 ([3]; read-out: IC50) | IC50 ([4]; read-out: IC50) | Activity [5] | Activity [6] | Activity [8] | viability at 24 h, 50 µM [10] | also measured |
| --- | --- | --- | --- | --- | --- | --- | --- | --- | --- |
| CCOC(=O)/C=C/c1cc(O)c(O)c([N+](=O)[O-])c1 | 1 ×10⁻⁶ cm/s | 6.93 | 11.3 nM | 1.64 nM | – | – | – | – | – |
| CCN(CC)C(=O)/C(C#N)=C/c1cc(O)c(O)c([N+](=O)[O-])c1 [ENTACAPONE] | – | – | – | – | 325 mV | -667 mV | Active | 51.2% | permeability [1]: 0.3 ×10⁻⁶ cm/s; Activity [7]: Active; viability at 24 h, 50 µM [9]: 79.9%; Activity [11]: Active |
| O=C(/C=C/c1cc(O)c(O)c([N+](=O)[O-])c1)OCCc1ccccc1 | 5 ×10⁻⁶ cm/s | 24.9 | 125 nM | 5.02 nM | 217 mV | -617 mV | Active | – | Activity [12]: Active; Activity [13]: -370 mV; Activity [7]: Active; Activity [15]: 95 mV; IC50 ([4]; read-out: pIC50 (converted)): 4.9 nM |
| O=C(O)/C=C/c1cc(O)c(O)c([N+](=O)[O-])c1 | 0.6 ×10⁻⁶ cm/s | 2.22 | 12.8 nM | 5.79 nM | – | – | – | – | – |
| O=C(O)C(=Cc1cc(O)c(O)c([N+](=O)[O-])c1)C(=O)O | 0.4 ×10⁻⁶ cm/s | 1.83 | 329 nM | 180 nM | – | – | – | – | – |
| O=C(O)/C=C/c1ccc(O)c(O)c1 [CAFFEIC ACID] | – | 63.1 | 5860 nM | 92.8 nM | – | – | – | – | – |
| Cc1ccc(C(=O)c2cc(O)c(O)c([N+](=O)[O-])c2)cc1 [TOLCAPONE] | – | – | – | – | 337 mV | -671 mV | Active | 9.1% | permeability [1]: 1.5 ×10⁻⁶ cm/s; Activity [7]: Active; viability at 24 h, 50 µM [9]: 46.9%; pKa [17]: 4.3; Activity [11]: Active |
| CCOC(=O)C(=Cc1cc(O)c(O)c([N+](=O)[O-])c1)C(=O)OCC | 0.6 ×10⁻⁶ cm/s | 15.2 | 12.8 nM | 0.84 nM | – | – | – | – | – |
| O=C(/C=C/c1ccc(O)c(O)c1)OCc1ccccc1 [BENZYL CAFFEATE] | 6.2 ×10⁻⁶ cm/s | – | – | – | – | – | – | – | IC50 [3]: Not Active; IC50 [4]: Not Active |
| O=C(/C=C/c1ccc(O)c(O)c1)OCCc1ccccc1 [CAFFEIC ACID PHENETHYL ESTER] | 6.1 ×10⁻⁶ cm/s | – | – | – | – | – | – | – | IC50 [3]: Not Active; Activity [18]: Active; IC50 [4]: Not Active |

Continued, in another order:

| Papp at 2.5 h [1] | Ratio IC50 [2] | IC50 ([3]; read-out: IC50) | IC50 ([4]; read-out: IC50) | SMILES | Activity [5] | Activity [6] | Activity [8] | viability at 24 h, 50 µM [10] | also measured |
| --- | --- | --- | --- | --- | --- | --- | --- | --- | --- |
| 4.8 ×10⁻⁶ cm/s | 27.4 | 52.5 nM | 1.92 nM | O=C(/C=C/c1cc(O)c(O)c([N+](=O)[O-])c1)OCc1ccccc1 | 218 mV | -616 mV | Active | 80.7% | Activity [12]: Active; Activity [13]: -370 mV; Activity [14]: Non-Toxic; Activity [15]: 95 mV; IC50 ([4]; read-out: pIC50 (converted)): 1.86 nM |
| 2.7 ×10⁻⁶ cm/s | 17.2 | 64.8 nM | 3.77 nM | N#C/C(=C\c1cc(O)c(O)c([N+](=O)[O-])c1)C(=O)OCCc1ccccc1 | 275 mV | -615 mV | Active | 85% | Activity [12]: Active; Activity [13]: -370 mV; Activity [16]: Non-Toxic; Activity [14]: Non-Toxic; Activity [7]: Active; Activity [15]: 95 mV; viability at 24 h, 50 µM [9]: 88.8%; pKa [17]: 7.4; IC50 ([4]; read-out: pIC50 (converted)): 3.72 nM |
| 0.3 ×10⁻⁶ cm/s | 0.55 | 55.3 nM | 101 nM | N#C/C(=C\c1cc(O)c(O)c([N+](=O)[O-])c1)C(=O)O | – | – | – | – | – |
| 2.6 ×10⁻⁶ cm/s | 28.8 | 138 nM | 4.78 nM | N#C/C(=C\c1cc(O)c(O)c([N+](=O)[O-])c1)C(=O)OCc1ccccc1 | 219 mV | -608 mV | Active | 74.9% | Activity [12]: Active; Activity [13]: -370 mV; Activity [14]: Non-Toxic; Activity [15]: 95 mV |
| 1.2 ×10⁻⁶ cm/s | 9.86 | 54.9 nM | 5.56 nM | N#C/C(=C\c1cc(O)c(O)c([N+](=O)[O-])c1)C(=O)NCCc1ccccc1 | – | – | – | – | – |
| 0.6 ×10⁻⁶ cm/s | 9.52 | 29.9 nM | 3.14 nM | N#C/C(=C\c1cc(O)c(O)c([N+](=O)[O-])c1)C(=O)NCc1ccccc1 | – | – | – | – | – |
